Measurements from ChEMBL document CHEMBL3351328.

Assays:
[1] = biological target: T1, Inosine-5'-monophosphate dehydrogenase (Cryptosporidium parvum, UniProt Q8T6T2); assay: Inhibition of Cryptosporidium parvum IMPDH assessed as reduction in NADH production
T1 sequence (Q8T6T2 whole entry): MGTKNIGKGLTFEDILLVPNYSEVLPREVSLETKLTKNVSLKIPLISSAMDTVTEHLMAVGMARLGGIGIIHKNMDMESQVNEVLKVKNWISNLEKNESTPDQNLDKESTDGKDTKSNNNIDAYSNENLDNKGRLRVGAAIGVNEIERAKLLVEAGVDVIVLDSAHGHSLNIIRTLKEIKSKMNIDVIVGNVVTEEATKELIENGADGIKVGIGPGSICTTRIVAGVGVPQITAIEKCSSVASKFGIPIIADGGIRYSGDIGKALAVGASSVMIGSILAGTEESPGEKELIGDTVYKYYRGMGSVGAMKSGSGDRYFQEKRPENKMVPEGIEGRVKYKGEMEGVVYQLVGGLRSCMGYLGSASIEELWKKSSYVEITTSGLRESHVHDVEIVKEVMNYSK
Summary of the method: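 Purified expressed CpIMPDH enzyme; activity followed by NADH production. IC50 taken as the average of three independent experiments unless otherwise noted.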

[2] = biological target: Inosine-5'-monophosphate dehydrogenase 2 (Homo sapiens) (UniProt P12268); assay: Inhibition of human IMPDH2 assessed as reduction in NADH production at 5 uM
Sequence of Inosine-5'-monophosphate dehydrogenase 2 (Homo sapiens) (P12268 2-514 limits assumed): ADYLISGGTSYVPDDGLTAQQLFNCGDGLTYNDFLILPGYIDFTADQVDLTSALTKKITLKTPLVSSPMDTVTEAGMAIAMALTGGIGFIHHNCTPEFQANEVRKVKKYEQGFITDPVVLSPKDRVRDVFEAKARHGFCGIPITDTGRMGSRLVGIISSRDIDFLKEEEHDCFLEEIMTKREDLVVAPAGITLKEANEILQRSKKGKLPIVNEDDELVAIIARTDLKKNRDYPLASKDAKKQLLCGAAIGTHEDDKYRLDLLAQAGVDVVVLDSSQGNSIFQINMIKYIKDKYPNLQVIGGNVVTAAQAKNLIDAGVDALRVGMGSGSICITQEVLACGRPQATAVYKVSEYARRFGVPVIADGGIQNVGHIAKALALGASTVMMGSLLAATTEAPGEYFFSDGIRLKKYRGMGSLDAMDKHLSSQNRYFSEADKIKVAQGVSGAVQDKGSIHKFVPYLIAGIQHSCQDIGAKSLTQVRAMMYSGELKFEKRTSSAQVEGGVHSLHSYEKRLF

Row | Compound | IC50 [1] | inhibition [2]
1 | COc1cc(N(C)C(=O)Cn2ncc3c(=O)oc4ccccc4c32)ccc1Cl | > 5000 nM | 
2 | O=C(Cn1ncc2c(=O)oc3ccccc3c21)Nc1ccc2cc[nH]c2c1 | 120 nM | < 20%
3 | O=C(Cn1ncc2c(=O)oc3ccccc3c21)Nc1ccc2ccccc2c1 | 67 nM | < 20%
4 | O=C(Cn1ncc2c(=O)oc3ccccc3c21)Nc1ccc(C(F)(F)F)cc1 | 580 nM | < 20%
5 | COc1cc(NC(=O)C(C)n2ncc3c(=O)oc4ccccc4c32)ccc1Cl (stereo unspecified) | 63 nM | < 20%
6 | COc1cc(NC(=O)Cn2ncc3c2-c2ccccc2CC3)ccc1Cl | 100 nM | < 20%
7 | O=C(Cn1ncc2c(=O)oc3ccccc3c21)Nc1ccccc1Cl | > 5000 nM | 
8 | O=C(Cn1ncc2c(=O)oc3ccccc3c21)Nc1ccc2c(c1)OCCO2 | 190 nM | < 20%
9 | O=C(Cn1ncc2c(=O)oc3ccccc3c21)Nc1cccc(Cl)c1 | > 5000 nM | 
10 | O=C(Cn1ncc2c(=O)oc3ccccc3c21)Nc1ccc2ncccc2c1 | 80 nM | < 20%
11 | COc1cc(NC(=O)Cn2ncc3c(=O)oc4cc(C)ccc4c32)ccc1Cl | 2000 nM | 
12 | O=C(Cn1ncc2c(=O)oc3ccccc3c21)Nc1ccc2[nH]ccc2c1 | > 5000 nM | 
13 | COc1cccc(NC(=O)Cn2ncc3c(=O)oc4ccccc4c32)c1 | 1500 nM | 
14 | O=C(Cn1ncc2c(=O)oc3ccccc3c21)Nc1ccc2[nH]cnc2c1 | 2500 nM | 
15 | O=C(Cn1ncc2c(=O)oc3ccccc3c21)Nc1ccc(F)cc1 | 460 nM | < 20%
16 | O=C(Cn1ncc2c(=O)oc3ccccc3c21)Nc1ccc(Cl)c(Cl)c1 | 44 nM | < 20%
17 | COc1cc(NC(=O)Cn2ncc3c2-c2ccccc2OC3)ccc1Cl | 70 nM | < 20%
18 | COc1ccc(NC(=O)Cn2ncc3c(=O)oc4ccccc4c32)cc1OC | 2500 nM | 
19 | COc1cc(NC(=O)Cn2ncc3c(=O)oc4ccccc4c32)ccc1Cl | 20 nM | < 20%
20 | O=C(Cn1ncc2c(=O)oc3ccccc3c21)Nc1ccc(Cl)cc1Cl | > 5000 nM | 
